Published values collected from several papers.
Each line is one published result; the experiments were not run side by side.
Target: Tyrosine-protein kinase Blk (BLK, Homo sapiens, UniProt P51451)

For `F[C@@H]1CCN(c2nccc(-c3cnn4ncccc34)n2)C1`, the remaining binding was 100% (binding; 1 µM).
For `Cc1nc(C2CCN(C(=O)c3ccc(OC(F)(F)F)cc3N)CC2)c2ncc(N3CCN(C)CC3)cc2n1`, the remaining binding was 97% (cell-free assay, competition with immobilised ligand; 1 µM).
`COc1cnc(Nc2cccc(S(N)(=O)=O)c2)nc1N1CCN(c2ccccc2)C(=O)C1` has a remaining binding of 100% (binding, competition with immobilised ligand; 1 µM).
For `Cc1cnc(Nc2ccc(C(=O)N3CCC(N4CCCC4)CC3)cc2)nc1-c1cc2ccccc2s1`, the remaining binding was 74% (binding, competition with immobilised ligand; 1 µM).
The remaining binding of `CCN1CCN(Cc2ccc(C(=O)Nc3ccc(C)c(Oc4ccc5c(c4)CC(=O)N5)c3)cc2C(F)(F)F)CC1` is reported as 93% (binding, competition with immobilised ligand; 1 µM).
The remaining binding of `COc1cnc(Nc2cccc(S(N)(=O)=O)c2)nc1N1CCN(c2ccccc2)CC1` is reported as 80% (binding, competition with immobilised ligand; 1 µM).
`C[C@H]1CCN(c2nccc(-c3cnn4ncccc34)n2)C1` gave a remaining binding of 100% (binding; 1 µM).
The remaining binding of `O=C(N1CCS(=O)(=O)CC1)N1C[C@H](c2ccc(OC(F)(F)F)cc2)C[C@H](c2nc(C3CC3)no2)C1` is reported as 100% (cell-free assay, competition with immobilised ligand; 1 µM).
`O=C(NCCCN1CCOCC1)c1ccc(Nc2nccc(-c3cc4ccccc4s3)n2)cc1` has a remaining binding of 100% (binding, competition with immobilised ligand; 1 µM).
`O=C(NCC1CCOCC1)c1n[nH]cc1NC(=O)c1c(F)cccc1F` gave a remaining binding of 100% (binding, competition with immobilised ligand; 1 µM).
`COc1ccc2c(O[C@@H]3C[C@H]4C(=O)N[C@]5(C(=O)O)CC5/C=C\CCCCC[C@H](NC(=O)OC5CCCC5)C(=O)N4C3)cc(-c3csc(NC(=O)C(C)C)n3)nc2c1C` (stereo partly shown) gave a remaining binding of 97% (cell-free assay, competition with immobilised ligand; 1 µM).
The remaining binding of `Cc1cnn2ncc(-c3ccnc(N(C)C)n3)c2c1` is reported as 28% (binding; 1 µM).
`c1ccc(N2CCN(Cc3nc4ccccc4[nH]3)CC2)nc1` gave a remaining binding of 100% (cell-free assay, competition with immobilised ligand; 1 µM).
For `N[C@@H]1CCN(c2nccc(-c3cnn4ncccc34)n2)C1`, the remaining binding was 97% (binding; 1 µM).
The remaining binding of `CO[C@@H](C)c1c(Nc2ccc([C@@H](N(C)C(=O)C3CCS(=O)(=O)CC3)C(F)(F)F)cc2)cnc2cc(Cl)nn12` is reported as 56% (cell-free assay, competition with immobilised ligand; 1 µM).
`COc1ncc2cc3ccccc3nc2c1C#N` gave a remaining binding of 87% (cell-free assay, competition with immobilised ligand; 5 µM).
With `CN(C)c1ncc(F)c(-c2cnn3ncccc23)n1` the remaining binding was 90% (binding; 1 µM).
`O=C(NCCCN1CCOCC1)c1ccc(Nc2ncc(Cl)c(-c3ccc(Cl)s3)n2)cc1` gave a remaining binding of 100% (binding, competition with immobilised ligand; 1 µM).
The remaining binding of `COc1cc(-c2cn(C3CCc4ccccc4N(CC(F)(F)F)C3=O)nn2)ccc1-n1ccc(C)n1` (stereo not shown) is reported as 100% (cell-free assay, competition with immobilised ligand; 1 µM).
`CN(CCCC(F)(F)F)c1nccc(-c2cnn3ncccc23)n1` has a remaining binding of 91% (binding; 1 µM).
With `CN([C@@H]1CCc2c(CC(=O)O)c3cc(S(C)(=O)=O)ccc3n2C1)S(=O)(=O)c1ccc(F)cc1` the remaining binding was 99% (cell-free assay, competition with immobilised ligand; 1 µM).
`c1cncc(-c2cccc(Nc3nccc(NC4CCCCC4)n3)c2)c1` gave a remaining binding of 5.8% (binding, competition with immobilised ligand; 10 µM).
